Source: PubChem (Broad Institute)
Hits are enriched below; roughly 2% of the tested compounds scored in any of these assays.
S100A4 inh HTS: inhibitors of human S100A4 binding to myosin IIA peptide; actives 0.14% (n = 360,000); S100A4/TAMRA-MyoIIA peptide fluorescence polarization; inhibition, % at 10.7 µM; P26447;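 active = mean inhibition of at least 70% across replicates, with every replicate also reaching that level; inconclusive = mean inhibition reaches 70% but some replicates fall short; inactive = mean inhibition below 70%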
Target sequence (P26447 whole entry, looked up): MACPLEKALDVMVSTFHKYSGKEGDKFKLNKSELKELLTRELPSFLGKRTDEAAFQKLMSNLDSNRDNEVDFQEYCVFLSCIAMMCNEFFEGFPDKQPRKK
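Test system: S100A4 monomer protein. Medium: HEPES buffer with Ca2+, pH 7.2. Reagent: fluorescent myosin IIA peptide, 5 nM. Compound dosing: single-point compound testing. Timing: 5 min between mix addition and reading. Benchmarks: DMSO neutral and TFP positive wells.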
Xi reactivation: reactivates the inactive X chromosome in mouse fibroblasts | XiGFP mouse fibroblasts, % GFP-positive cells imaging, 3 d; cells co-treated with 5-aza-dC sensitizer; scaled so ellipticine positive control = 100% | activation, % at 7.58 µM | actives 0.055% (n = 360,000) | AID 743238;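 active = mean normalized replicate activation at least 10% and every replicate at or above 10%; inconclusive = only one of the two criteria met; inactive = mean below 10% and not all replicates reach 10%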
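Assay system – SV40-immortalized XiGFP fibroblast cells, line 68-5-11 · Buffer or medium – DMEM supplemented with 5-aza-dC as sensitizing agent · Dosing – one concentration, pinned · Benchmarks – positive control ellipticine, 6 µM final · Times – 3 days compound exposure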
E-sel inducer: E-selectin induction on HUVECs; activation, % at 7.58 µM; actives 0.37% (n = 260,000); P16581; HUVEC E-selectin immunofluorescence imaging; normalized: neutral wells 0, TNF-alpha wells 100;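 active = mean E-selectin-positive cell signal at least 10% of the positive control, reached in at least 60% of replicates, without over 20% cell loss; inconclusive = no rule given, readout overlaps actives, possibly toxicity-flagged; inactive = the rest, including those meeting only one limit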
Target sequence (P16581 whole entry, looked up): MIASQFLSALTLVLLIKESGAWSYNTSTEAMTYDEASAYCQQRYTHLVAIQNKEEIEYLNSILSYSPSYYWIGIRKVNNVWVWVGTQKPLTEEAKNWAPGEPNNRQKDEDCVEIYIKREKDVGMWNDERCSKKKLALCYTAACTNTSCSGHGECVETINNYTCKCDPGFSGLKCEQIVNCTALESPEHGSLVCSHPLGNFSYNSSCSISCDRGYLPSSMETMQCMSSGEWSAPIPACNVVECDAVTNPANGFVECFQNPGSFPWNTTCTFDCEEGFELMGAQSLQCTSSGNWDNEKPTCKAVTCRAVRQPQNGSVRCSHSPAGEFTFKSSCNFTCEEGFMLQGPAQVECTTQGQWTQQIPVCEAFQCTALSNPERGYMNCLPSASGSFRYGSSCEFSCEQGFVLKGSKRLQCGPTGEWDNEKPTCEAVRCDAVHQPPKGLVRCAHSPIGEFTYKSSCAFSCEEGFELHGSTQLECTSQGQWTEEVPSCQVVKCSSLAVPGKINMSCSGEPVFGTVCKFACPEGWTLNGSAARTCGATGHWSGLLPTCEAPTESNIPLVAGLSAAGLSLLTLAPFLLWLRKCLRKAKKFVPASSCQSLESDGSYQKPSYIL
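Material: HUVEC primary endothelial cells; Amount: 3,000 cells per well; Dosing: single concentration; Medium: EGM-2 growth medium on 0.1% gelatin-coated wells; Read-out basis: percent E-selectin-positive cells; Signal: immunofluorescence imaging; Control set: TNF-alpha, DMSO.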
DENV2 CPE rescue: protects cells from dengue virus 2 cytopathic effect. CPE inhibition, % at 9.99 µM. actives 1.7% (n = 350,000). DENV2-infected cells, cytopathic effect rescue, plate reader; in the data active = CPE inhibition above about 20%, passing the limit was not always enough; inconclusive = no clear call, values can overlap the other calls; tested in BHK-21 cells
Large screens that a line does not name were inactive; ! = not active in a repeat.

CS(=O)(=O)NNC(=O)c1csc(Cc2c(Cl)sc3ccc(Cl)cc23)n1	E-sel inducer 63
CC(NC(=S)N1CCN(c2ccccc2)CC1)c1ccccc1 (stereo not drawn)	none
CC(C)CC#Cc1ccc2c(c1)O[C@@H](CN(C)C(=O)c1ccccn1)[C@H](C)CN([C@@H](C)CO)S2(=O)=O	none
CC(=O)N1CC(=O)N2[C@H](CO)[C@@H](c3ccc(-c4ccc(C#N)cc4)cc3)[C@H]2C1	S100A4 inh HTS 129.1
COc1cc(OC)cc(C(=O)OC/C(O)=C(\C#N)c2nc3ccccc3[nH]2)c1	DENV2 CPE rescue 60.5
COCCNc1c(-c2cc3ccc(C)c(C)c3[nH]c2=O)nc2ccccn12	none (no result: DENV2 CPE rescue)
Cc1ccc([C@@H]2[C@@H]3C(=O)N(c4ccccc4)C(=O)[C@@H]3[C@]3(C)C(=O)N(Cc4ccccc4)CC(=O)N23)o1	none
O=C(NCc1ccco1)c1ccc(NS(=O)(=O)c2cccc(F)c2)cc1	none
Cc1cc(O)c(C(C)C)cc1NC(=O)c1ccccc1Cl	DENV2 CPE rescue 28 (no result: E-sel inducer)
COCC(=O)Nc1ccc2c(c1)OC[C@H](C)N(C(=O)Cc1cccnc1)C[C@@H](C)[C@H](OC)CN(C)C2=O	DENV2 CPE rescue 26
CCOc1ccc(N2CC(C(=O)NNC(=O)c3ccc(Br)cc3)CC2=O)cc1 (stereo not drawn)	S100A4 inh HTS 73
CCOC(=O)C1=C(C)N(CCCCCC(=O)O)C(=O)NC1c1ccccc1OC(=O)c1cccs1 (stereo not drawn)	DENV2 CPE rescue 47.4
CCCCC1=CC2=C(c3ccco3)C(=O)C(C)(OC(=O)c3ccc(OC)cc3)C(=O)C2=CN1C1CC1 (stereo not drawn)	DENV2 CPE rescue 52.9
CN(C)C(=O)N1CCN(C(=O)[C@H]2O[C@@H](n3ccc(N)nc3=O)[C@H](O)[C@@H]2O)CC1	DENV2 CPE rescue 70
Cc1noc(C)c1NC(=O)N(C)C[C@H]1OCCCC[C@@H](C)Oc2ccc(NS(=O)(=O)c3ccccc3)cc2C(=O)N([C@H](C)CO)C[C@H]1C	DENV2 CPE rescue 69.9
COc1ccc2c3c([nH]c2c1)[C@@H](CO)N(C(=O)C1CCCC1)CC31CCN(S(C)(=O)=O)CC1	none
C[C@@H]1CN([C@@H](C)CO)C(=O)Cc2cc(NC(=O)Cc3ccccc3)ccc2O[C@@H]1CN(C)Cc1ccccc1	none
CCN(C(=O)COC(=O)CNC(=O)c1ccc2ccccc2c1)c1c(N)n(Cc2ccccc2)c(=O)[nH]c1=O	none
O=[N+]([O-])c1ccc(N2CCN(CCO)CC2)cc1NCc1ccco1	none (no result: S100A4 inh HTS, E-sel inducer, DENV2 CPE rescue)
COCC(=O)Nc1ccc2c(c1)[C@@H]1C[C@H](CC(=O)NC3CCCCC3)O[C@H](CO)[C@@H]1O2	DENV2 CPE rescue 56
CCOC(=O)c1c(C)[nH]c(C)c1C(=O)COC(=O)[C@@H]1CCCN1S(=O)(=O)c1ccc(Cl)cc1	none (no result: Xi reactivation, E-sel inducer)
Cn1cnc(S(=O)(=O)N2CCCCN3[C@H](C2)[C@@H](c2ccc(-c4ccccc4)cc2)[C@@H]3CO)c1	none
Cc1ccc(NC(=O)c2cc(-c3cc(Cl)ccc3C)n[nH]2)cc1NS(C)(=O)=O	DENV2 CPE rescue 26.5
C[C@@H](NC(=O)C[C@@H]1CC[C@H]2[C@@H](COC[C@H](O)CN2C(=O)Nc2ccccc2)O1)c1ccccc1	DENV2 CPE rescue 113
COc1ccccc1CCN1CCCC(CN(C)C(=O)c2ccc3nc[nH]c3c2)C1 (stereo not drawn)	none (no result: E-sel inducer)
COCC#Cc1ccc([C@@H]2[C@@H](CO)N3CCCCN(S(=O)(=O)c4ccccc4F)C[C@@H]23)cc1	DENV2 CPE rescue 21 (no result: Xi reactivation, E-sel inducer)
Cc1cc(OC(C)C(=O)NCCCN2CCOCC2)ccc1Cl (stereo not drawn)	none
O=C1c2ccccc2-c2c1c1ccccc1c(=O)n2-c1ccccc1	none
CCCCCCN1CCN(C2CN(Cc3ccc(C)cc3)S(=O)(=O)C2)CC1 (stereo not drawn)	none (no result: E-sel inducer)
COc1ccc(NC(=O)N[C@@H]2CC[C@@H](CCn3cc(C4(O)CCCC4)nn3)O[C@@H]2CO)cc1	none
O=C(C[C@@H]1CC[C@H]2[C@@H](COC[C@H](O)CN2CCc2ccccc2)O1)NCc1ccc(Oc2ccccc2)cc1	DENV2 CPE rescue 24
C[C@@H]1CN([C@@H](C)CO)C(=O)c2cccc(N(C)C)c2O[C@H]1CN(C)C(=O)Nc1ccccc1	DENV2 CPE rescue 30.3
COc1ccc(Br)c(-c2nnc(CS(=O)(=O)c3ccccc3)o2)c1	none
N#C[C@H]1[C@@H](c2ccccc2)[C@@H](CO)N1S(=O)(=O)Cc1ccccc1	DENV2 CPE rescue 65.1
N#C[C@@H]1[C@@H](c2ccc(C#CC3CCCCC3)cc2)[C@H](CO)N1C(=O)Cc1ccccn1	DENV2 CPE rescue 67.0
COc1ccc(NC(=O)N(C)C[C@@H]2Oc3ncc(C#CC(C)(C)O)cc3C(=O)N([C@H](C)CO)C[C@@H]2C)cc1	S100A4 inh HTS 112
CC(=O)NC1C(OCc2ccccc2)OC2COC(c3ccccc3)OC2C1OCC(=O)O (stereo not drawn)	none (no result: E-sel inducer)
COC(=O)c1cc(C)nc(Sc2ccccc2NC(C)=O)n1	none
COc1cccc(N(C(=O)Cn2nnc(-c3ccc(C)o3)n2)C(C(=O)NC2CCCC2)c2ccncc2)c1 (stereo not drawn)	none (no result: E-sel inducer)
CCCN1C2CCCC1CC(NC(=O)c1ccccc1OC)C2 (stereo not drawn)	none (no result: E-sel inducer)
CC(Sc1ncnc2sc(-c3ccccc3)cc12)C(=O)N1CCNC1=O (stereo not drawn)	E-sel inducer 38.6
CCOc1cc(CNCCN2CCOCC2)ccc1OCc1ccccc1Cl	DENV2 CPE rescue 28.9 (no result: E-sel inducer)
C[C@H]1CN([C@@H](C)CO)C(=O)c2cc(NC(=O)c3ccncc3)ccc2O[C@H]1CN(C)Cc1ccc(Cl)c(Cl)c1	DENV2 CPE rescue inconclusive
O=C(CC1CC1)N1CC2(C1)[C@H](c1ccccc1)[C@H](CO)N2Cc1ccccn1	DENV2 CPE rescue 22.7
COc1ccc2c(c1)c1nnc(SCC(=O)Nc3ccccc3F)nc1n2C	DENV2 CPE rescue 51.1 (no result: E-sel inducer)
C[C@@H]1CN([C@H](C)CO)C(=O)c2cc(C#Cc3ccccc3F)cnc2O[C@H]1CN(C)C(=O)C1CCOCC1	DENV2 CPE rescue 34.7
OC[C@@H]1[C@H](c2ccc(-c3ccccc3F)cc2)[C@H]2CN(Cc3cccnc3)CCCCN12	none
O=C(/C=C/c1ccc(Cl)cc1)NC1CC2CCC1C2 (stereo not drawn)	E-sel inducer 35
COc1ccc(-c2ccc([C@H]3[C@H](CO)N4CCCCN(C(=O)c5ccc(F)cc5)C[C@@H]34)cc2)cc1	none (no result: DENV2 CPE rescue)
C[C@H](CO)N1C[C@H](C)[C@H](CN(C)Cc2ccncc2)Oc2c(NC(=O)Nc3ccc(F)cc3)cccc2C1=O	E-sel inducer 105.3
O=[N+]([O-])c1ccccc1S(=O)(=O)Nc1ccc(S(=O)(=O)N2CCOCC2)cc1	DENV2 CPE rescue 31.4
Cc1noc(C)c1COc1ccccc1C(=O)N1CCN(S(=O)(=O)c2cccc([N+](=O)[O-])c2)CC1	none (no result: E-sel inducer)
